An excerpt weighted towards active compounds, which were near 1.5% of everything screened.
APJ antagonist = blocks the human apelin receptor APJ | P35414 | CHO-K1 APJ beta-arrestin complementation, luminescence | inhibition, % at 20 µM | actives 0.32% (n = 330,000) | AID 2521;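 active means inhibition above about 40% at 20 µM, limit read from the data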;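 further: cells challenged with 10 nM apelin-13 agonist together with compound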
CXCR6 block = inhibitors of human CXCR6 receptor; CHO-K1 PathHunter CXCR6 beta-arrestin, luminescence; O00574; actives 0.36% (n = 360,000); inhibition, % at 20 µM; in the data active means inhibition above about 34%, passing the limit was not always enough;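 further: antagonist mode with CXCL16 agonist at 10 nM final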
APJ ag = APJ receptor agonism; activation, % at 20 µM; P35414; actives 0.11% (n = 330,000); CHO-K1 APJ PathHunter beta-arrestin, luminescence; 0% DMSO wells, 100% apelin;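 active means activation more than six SD over the plate average, tested at 20 µM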
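Material: CHO-K1 APJ beta-arrestin complementation cell line; Input: cell density 1000 per well; Incubation: compound stimulation 90 min at 25 °C, detection 60 min; Signal: luminescence from split beta-galactosidase complementation, Galacton Star/Emerald II substrate; Controls: DMSO-only wells as negative, 10 nM Apelin-13 as positive control.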
EBI2 block = blocks human EBI2 receptor beta-arrestin signaling. EBI2 beta-arrestin recruitment, luminescence, 7a,25-OHC stimulated. inhibition, % at 5 µM. actives 0.81% (n = 360,000). AID 651636; in the data active means inhibition above about 38%;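 further: enzyme fragment complementation signal reports receptor beta-arrestin coupling in cells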
Target sequence (P32249 whole entry, looked up, the tested form may be a part): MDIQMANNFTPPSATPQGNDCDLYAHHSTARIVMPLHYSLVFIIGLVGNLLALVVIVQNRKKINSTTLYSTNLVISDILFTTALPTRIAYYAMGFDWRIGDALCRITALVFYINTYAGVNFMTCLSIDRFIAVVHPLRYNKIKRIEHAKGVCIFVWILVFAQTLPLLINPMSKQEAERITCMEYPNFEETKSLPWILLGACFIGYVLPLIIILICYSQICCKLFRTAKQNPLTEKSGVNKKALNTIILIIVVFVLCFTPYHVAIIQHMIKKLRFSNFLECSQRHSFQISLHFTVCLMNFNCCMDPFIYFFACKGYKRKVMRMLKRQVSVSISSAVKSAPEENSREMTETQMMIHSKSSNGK
CCR6 antag = blocks CCL20-driven beta-arrestin recruitment at human CCR6; CHO-K1 CCR6 PathHunter beta-arrestin, luminescence, CCL20-stimulated; inhibition, % at 20 µM; actives 0.49% (n = 340,000); AID 493098;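 active means compounds whose inhibition of the agonist-driven luminescence signal at 20 µM reaches about 50%, limit read from the data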;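 further: cells stimulated with CCL20 at 14 nM final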
APJ ag conf = confirmation of human APJ apelin receptor agonists. activation, % at 20 µM. shares compounds with APJ ag. actives 10% (n = 310). CHO-K1 APJ PathHunter beta-arrestin, luminescence. AID 2764;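 active means activation above 40%, taking the highest of four retests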
A number is an active result; - = inactive; . = not tested or not shown.

SMILES	APJ antagonist	CXCR6 block	APJ ag	EBI2 block	CCR6 antag	others
Cc1cccc(N2CCN(C(=O)Cn3sc4nc(C)cc(C)c4c3=O)CC2C)c1 (stereo not drawn)	-	-	-	-	71.5
CC1=C/C(=N\Nc2ccccc2[N+](=O)[O-])CC(C)(C)C1	-	-	-	-	-
COc1cc(-c2cc(=O)c3c(O)c(OC)c(OC)c(O)c3o2)ccc1O	-	-	28	-	-	APJ ag conf=-
CCC(C)[C@@H](NC(=O)OC(C)(C)C)c1nnc(S(=O)(=O)Cc2cccc(C)c2)o1 (stereo partly drawn)	.	53.0	.	-	-
COC(=O)c1ccc2nc(C3CCCCC3)c(CC(C)(C)C)n2c1	.	-	.	-	.
COc1cccc(Nc2nc(-c3sc(N)nc3C)cs2)c1	-	-	-	-	-
CC(C)Oc1cccc(C(=O)NC(=S)N2CCN(c3ccc(C(F)(F)F)cc3[N+](=O)[O-])CC2)c1	-	-	-	-	-
Cc1c2ccccc2c(C)c2c1ccc1ccccc12	-	-	41	-	-	APJ ag conf=-
CCn1c(CC(=O)Nc2ccc(C)c(Cl)c2)nnc1SCC(=O)Nc1nc(C)cs1	-	-	20	-	-	APJ ag conf=-
CN1CCN(c2ccc(NC(=S)NC(=O)c3cccc4ccccc34)cc2)CC1	-	-	28	-	-	APJ ag conf=-
N#Cc1ccccc1OCC(=O)Nc1c(C(=O)C2CC2)oc2ccccc12	-	-	40	-	-	APJ ag conf=-
O=C(Nc1ccccc1N1CCOCC1)c1ccccc1[N+](=O)[O-]	-	-	-	-	-
COc1ccc(N(CC(=O)O)S(=O)(=O)c2ccc(C)cc2)cc1Cl	-	-	-	-	-
COc1ccc(NC(=S)NC(NC(=O)c2cccc3ccccc23)C(Cl)(Cl)Cl)c([N+](=O)[O-])c1 (stereo not drawn)	-	-	-	-	-
O=[N+]([O-])c1ccccc1S(=O)(=O)n1nnc2ccccc21	-	-	-	-	-
Cn1c(=O)c(=O)n(C)c2cc(S(=O)(=O)NCCOc3ccccc3Cl)ccc21	40	-	-	-	-
COc1ccc(C/C(N)=N/OC(=O)c2cccc([N+](=O)[O-])c2)cc1	-	-	18	-	-	APJ ag conf=-
CC(C)CC(C(=O)NCC1CCCO1)N(C(=O)Cn1nnc(-c2ccc(F)cc2)n1)c1ccccc1F (stereo not drawn)	-	-	-	-	-
CC(C)(C)Cc1c(-c2ccc(C#N)cc2)nc2ccc(Cl)cn12	.	-	.	-	.
Cc1ccc(-c2ccc(/C=C3\C(=O)ON=C3c3ccccc3)o2)c([N+](=O)[O-])c1	-	-	16	-	62	APJ ag conf=-
O=C(Nc1ccc(N2CCN(C(=O)c3cccs3)CC2)cc1)c1ccc([N+](=O)[O-])o1	-	-	29	-	.	APJ ag conf=-
c1ccc(-c2nccc(-c3ccco3)n2)nc1	-	-	-	-	-
O/N=C(/CCc1ccccc1)c1ccc2c(c1)OCCO2	-	-	-	-	-
CCOC(=O)c1c(C)[nH]c(C(=O)OCC(=O)Nc2sccc2C(N)=O)c1C	-	-	32	-	-	APJ ag conf=-
C=CCSc1nc(O)c(CC)c(=O)n1C(C)CC (stereo not drawn)	-	-	76	-	-	APJ ag conf=49
SMILES	APJ antagonist	CXCR6 block	APJ ag	EBI2 block	CCR6 antag	others
O=C(Nc1ccccc1N1CCOCC1)c1ccc([N+](=O)[O-])s1	-	-	10	-	-	APJ ag conf=-
CCOC(=O)CSc1nc2ccc(Nc3nc(N4CCOCC4)nc(N4CCOCC4)n3)cc2s1	-	-	19	-	-	APJ ag conf=-
O=C1Nc2ccccc2/C1=C/c1cnc(-c2ccccc2)[nH]1	-	-	-	-	-
Cc1ccn2c(Nc3ccccc3)c(-c3ccccn3)nc2c1	49	-	-	-	-
COc1ccc(C(=O)O/N=C(\N)Cc2ccc([N+](=O)[O-])cc2)c(OC)c1	-	-	21	-	-	APJ ag conf=-
Cc1ccc(-n2nnnc2C(Cl)(Cl)c2nnnn2-c2ccc(C)cc2)cc1	-	-	34	-	52	APJ ag conf=41
CCCCc1ccc(NC(=O)COc2ccc(C(=O)Nc3ccccc3OCC)cc2)cc1	-	-	36	-	-	APJ ag conf=-
CCOC(=O)c1c(SCCN2CCCC2)n(-c2ccccc2)c(=S)n(-c2ccccc2)c1=O	.	88.0	.	-	104.7
CC(C)OC(=O)c1sc2nc(-c3ccccc3)ccc2c1N	-	-	-	48	-
COc1ccc(C(=O)/C=C/C(=O)N(Cc2ccccc2OC)C(C(=O)NC2CCCCC2)c2ccncc2)c(O)c1 (stereo not drawn)	-	-	-	-	-
N#Cc1c(Nc2ccccc2)c(/C=N/NCCO)c[nH]c1=O	-	-	-	-	-
N#CC1=C(N)C2=CCCC[C@H]2[C@H](c2ccc(Br)cc2)C1(C#N)C#N	.	46	.	-	68
FC(F)(F)c1ccccc1Cc1c(-c2cccc(Br)c2)nc2ccc(Br)cn12	.	-	.	-	.
CC1=C/C(=N\OS(=O)(=O)c2ccccc2)C(C)=CC1=O	-	-	109	-	-	APJ ag conf=86
CNC(=S)N1N=C(c2ccc(C)cc2)CC1c1ccc(OC)cc1 (stereo not drawn)	-	-	-	87	-
CCOc1cc(/C=N/O)ccc1OCc1ccc([N+](=O)[O-])cc1	-	-	-	-	-
O=C(c1ccc(F)cc1F)N1CCN(c2n[nH]c(=O)[nH]c2=O)CC1	-	-	-	-	-
Cc1c(C(=O)NC(C(C)C)C(C)C)cccc1[N+](=O)[O-]	-	-	-	-	-
COc1ccc(C(c2nnnn2C(C)(C)C)N2CCN(C/C=C/c3ccccc3)CC2)cc1 (stereo not drawn)	.	-	.	-	.
CC(=O)Nc1sc(N)nc1-c1ccccc1	-	-	-	-	-
CCOC(=O)c1ccc(NC(=O)c2cccc(S(=O)(=O)N3CCOCC3)c2)cc1	-	-	14	-	-	APJ ag conf=-
O=C1NC[C@@H](CCCCN2C[C@H](Cc3ccccc3)N(CCc3ccccc3)C(=O)C2=O)N(CCc2ccccc2)C1=O	.	-	.	-	.
COC(=O)c1ccccc1NC(=O)CSc1n[nH]c(-c2ccco2)n1	-	-	-	-	-
Cc1cc(Cl)ccc1OCCCC(=O)N1CCCCC1	-	-	-	-	-
O=C(O)c1cc(O)c2c(c1)[C@@H]([C@H]1c3cc(C(=O)O)cc(O)c3C(=O)c3c(O[C@@H]4O[C@H](CO)[C@@H](O)[C@H](O)[C@H]4O)cccc31)c1cccc(OC3O[C@H](CO)[C@@H](O)[C@H](O)[C@H]3O)c1C2=O (stereo partly drawn)	-	-	-	-	79
N#C/C(=N/Nc1ccc([N+](=O)[O-])cc1)C(=N)N1CCCCC1	.	-	.	-	-
COCCN(C(=S)Nc1ccc(C)cc1)C(C)c1ccco1 (stereo not drawn)	-	-	-	-	-
COc1ccc2oc(C(=O)Nc3ccc(S(=O)(=O)N(C)C4CCN(C)CC4)cc3)c(C)c2c1	-	-	51	-	-	APJ ag conf=-
CCCCN(C)CCn1c(=S)[nH]c2cc(OCC)c(OCC)cc2c1=O	-	-	54	-	-	APJ ag conf=-

Compound activity from PubChem BioAssay.
